Experiments:
Type in all cases: functional
K562 = assay: Growth inhibition of human K562 cells assessed as cell growth at 10^-4 M incubated for 48 hrs by sulforhodamine B assay; conditions: K562, 48 h, read-out: Activity
[1] = Growth inhibition of human SW620 cells assessed as cell growth at 10^-7 M incubated for 48 hrs by sulforhodamine B assay; conditions: SW-620, 48 h, read-out: Activity
[2] = Growth inhibition of human Caki1 cells assessed as cell growth at 10^-5 M incubated for 48 hrs by sulforhodamine B assay; conditions: CAKI-1, 48 h, read-out: Activity
Procedure, shortened: (§1)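 Cells seeded at 5,000–40,000/well according to doubling time and preincubated 24 h at 37 °C, 5% CO2. Time-zero plates were TCA-fixed. DMSO concentrate was diluted in medium with 50 µg/ml gentamicin to give five concentrations (10-fold or ½ log steps), then exposed 48 h. Cells were TCA-fixed, stained with 0.4% SRB and read at 515 nm. Percent growth was taken against time-zero and control; GI50, TGI and LC50 derived.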

SK-MEL-28 = assay: Growth inhibition of human SK-MEL-28 cells assessed as cell growth at 10^-7 M incubated for 48 hrs by sulforhodamine B assay; conditions: SK-MEL-28, 48 h, read-out: Activity
NCI-H522 [3] = assay: Growth inhibition of human NCI-H522 cells assessed as cell growth at 10^-4 M incubated for 48 hrs by sulforhodamine B assay; conditions: NCI-H522, 48 h, read-out: Activity
[4] = Growth inhibition of human TK10 cells assessed as cell growth at 10^-4 M incubated for 48 hrs by sulforhodamine B assay; conditions: TK-10, 48 h, read-out: Activity
[5] = Growth inhibition of human SF539 cells assessed as cell growth at 10 uM incubated for 48 hrs by sulforhodamine B assay; conditions: SF-539, 48 h, read-out: Activity
[6] = Growth inhibition of human SF539 cells assessed as cell growth at 10^-7 M incubated for 48 hrs by sulforhodamine B assay; conditions: SF-539, 48 h, read-out: Activity
[7] = Growth inhibition of human COLO205 cells assessed as cell growth at 10^-8 M incubated for 48 hrs by sulforhodamine B assay; conditions: COLO 205, 48 h, read-out: Activity; procedure, shortened: as §1
[8] = Growth inhibition of human HCT15 cells assessed as cell growth at 10 uM incubated for 48 hrs by sulforhodamine B assay; conditions: HCT-15, 48 h, read-out: Activity
Procedure, shortened: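 Primary screen at one dose (10 µM) across 60 human cancer cell lines. Readout was growth percent relative to untreated control and time-zero.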

MDA-MB-468 = assay: Growth inhibition of human MDA-MB-468 cells assessed as cell growth at 10^-8 M incubated for 48 hrs by sulforhodamine B assay; conditions: MDA-MB-468, 48 h, read-out: Activity
CCRF-CEM = assay: Growth inhibition of human CCRF-CEM cells assessed as cell growth at 10 uM incubated for 48 hrs by sulforhodamine B assay; conditions: read-out: Activity
Procedure, shortened: (§2)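 One-dose screen at 10 µM final. Cells are plated at 5,000–40,000 per well according to doubling time and preincubated 24 h at 37 °C, 5% CO₂. Compound (DMSO stock diluted in medium with 50 µg/ml gentamicin) is then added for 48 h. Growth percent is read by sulforhodamine B staining, absorbance at 515 nm.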

[9] = Growth inhibition of human melanoma cells incubated for 48 hrs by sulforhodamine B assay; conditions: Melanoma cell
NCI-H322M [10] = assay: Growth inhibition of human NCI-H322M cells assessed as cell growth at 10^-6 M incubated for 48 hrs by sulforhodamine B assay; conditions: read-out: Activity
MCF7 = assay: Growth inhibition of human MCF7 cells assessed as cell growth at 10 uM incubated for 48 hrs by sulforhodamine B assay; conditions: MCF7, 48 h, read-out: Activity
NCI-H522 [11] = assay: Growth inhibition of human NCI-H522 cells assessed as cell growth at 10^-8 M incubated for 48 hrs by sulforhodamine B assay; conditions: NCI-H522, 48 h, read-out: Activity
NCI-H226 = assay: Growth inhibition of human NCI-H226 cells assessed as cell growth at 10^-6 M incubated for 48 hrs by sulforhodamine B assay; conditions: NCI-H226, 48 h, read-out: Activity
M14 = assay: Growth inhibition of human M14 cells assessed as cell growth at 10^-4 M incubated for 48 hrs by sulforhodamine B assay; conditions: M14, 48 h, read-out: Activity
[12] = Growth inhibition of human TK10 cells incubated for 48 hrs by sulforhodamine B assay; conditions: TK-10, 48 h
Procedure, shortened: (§3)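 Cells were plated at 5,000–40,000 per well according to doubling time and preincubated 24 h at 37 °C in 5% CO2; time-zero plates were then TCA-fixed. Five concentrations (10-fold or ½-log dilutions, DMSO stock) were incubated 48 h. Cells were TCA-fixed, stained with 0.4% SRB and read at 515 nm. GI50 was taken where [(Ti−Tz)/(C−Tz)]×100 = 50.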

NCI-H322M [13] = assay: Growth inhibition of human NCI-H322M cells assessed as cell growth at 10^-7 M incubated for 48 hrs by sulforhodamine B assay; conditions: read-out: Activity
NCI-H522 [14] = assay: Growth inhibition of human NCI-H522 cells assessed as cell growth at 10^-5 M incubated for 48 hrs by sulforhodamine B assay; conditions: NCI-H522, 48 h, read-out: Activity
T47D = assay: Growth inhibition of human T47D cells assessed as cell growth at 10^-6 M incubated for 48 hrs by sulforhodamine B assay; conditions: read-out: Activity
[15] = Growth inhibition of human SF295 cells incubated for 48 hrs by sulforhodamine B assay; conditions: SF-295, 48 h; procedure, shortened: as §3
[16] = Growth inhibition of human OVCAR5 cells assessed as cell growth at 10^-8 M incubated for 48 hrs by sulforhodamine B assay; conditions: OVCAR-5, 48 h, read-out: Activity
[17] = Growth inhibition of human RXF393 cells assessed as cell growth at 10 uM incubated for 48 hrs by sulforhodamine B assay; conditions: RXF 393, 48 h, read-out: Activity
[18] = Growth inhibition of human BT549 cells assessed as cell growth at 10 uM incubated for 48 hrs by sulforhodamine B assay; conditions: BT-549, 48 h, read-out: Activity; procedure, shortened: as §2
NCI-H460 = assay: Growth inhibition of human NCI-H460 cells assessed as cell growth at 10^-4 M incubated for 48 hrs by sulforhodamine B assay; conditions: NCI-H460, 48 h, read-out: Activity
NCI-H322M [19] = assay: Growth inhibition of human NCI-H322M cells incubated for 48 hrs by sulforhodamine B assay; procedure, shortened: as §3
[20] = read-out: LC50 (the source's name)
[21] = read-out: pLC50 (the source's name) (converted)

In the case of c1ccc(-c2nc(Nc3ccc(-c4nc5ccccc5[nH]4)cc3)nc(N3CCOCC3)n2)cc1, the growth at 100 µM (K562) is reported as -55%, the growth at 0.1 µM [1] is reported as 92% and the growth at 10 µM [2] is reported as -100%. It also gave a growth at 0.1 µM (SK-MEL-28) of 97%, a growth at 100 µM (NCI-H522 [3]) of -74% and a growth at 100 µM [4] of -94%. It also gave a growth at 10 µM [5] of -76.8%, a growth at 0.1 µM [6] of 93% and a growth at 0.01 µM [7] of 100%. The growth at 10 µM [8] was -68.9%, the growth at 0.01 µM (MDA-MB-468) was 96% and the growth at 10 µM (CCRF-CEM) was -15.7%. For the same molecule, the GI50 [9] was 1.56 µM, the TGI [9] was 3.18 µM and the CC50 [9, 20] was 6.52 µM. The growth at 1 µM (NCI-H322M [10]) was 86%, the growth at 10 µM (MCF7) was -76.2% and the growth at 0.01 µM (NCI-H522 [11]) was 100%. For the same molecule, the growth at 1 µM (NCI-H226) was 117%, the growth at 100 µM (M14) was -79% and the GI50 ([12]; read-out: GI50) was 2.15 µM. For the same molecule, the CC50 [12, 20] was 6.58 µM, the TGI ([12]; read-out: TGI) was 3.76 µM and the GI50 ([12]; read-out: pGI50 (converted)) was 2.14 µM. For the same molecule, the CC50 [12, 21] was 6.61 µM, the TGI ([12]; read-out: pTGI (converted)) was 3.8 µM and the growth at 0.1 µM (NCI-H322M [13]) was 101%. For the same molecule, the growth at 10 µM (NCI-H522 [14]) was -75%, the growth at 1 µM (T47D) was 78% and the GI50 ([15]; read-out: GI50) was 1.25 µM. It also gave a CC50 [15, 20] of 6.47 µM, a TGI ([15]; read-out: TGI) of 2.84 µM and a GI50 ([15]; read-out: pGI50 (converted)) of 1.26 µM. For the same molecule, the CC50 [15, 21] was 6.46 µM, the TGI ([15]; read-out: pTGI (converted)) was 2.82 µM and the growth at 0.01 µM [16] was 90%. The growth at 10 µM [17] was -75.1%, the growth at 10 µM [18] was 33.6% and the growth at 100 µM (NCI-H460) was -78%. The GI50 (NCI-H322M [19]; read-out: GI50) was 1.65 µM, the CC50 (NCI-H322M [19]; [20]) was 6.67 µM and the TGI (NCI-H322M [19]; read-out: TGI) was 3.31 µM. For the same molecule, the GI50 (NCI-H322M [19]; read-out: pGI50 (converted)) was 1.66 µM, the CC50 (NCI-H322M [19]; [21]) was 6.61 µM and the TGI (NCI-H322M [19]; read-out: pTGI (converted)) was 3.31 µM.

Reference: ChEMBL document CHEMBL3808334, “Synthesis and in vitro evaluation of novel triazine analogues as anticancer agents and their interaction studies with bovine serum albumin” (Eur J Med Chem, 2016)
